These results are taken from ChEMBL document CHEMBL1123966, “Ring-substituted [1,2-bis(4-hydroxyphenyl)ethylenediamine]dichloroplatinum (II) complexes: compounds with a selective effect on the hormone-dependent mammary carcinoma” (1988).

Experiment [1] concerns MCF7S. Kind of experiment: Cell growth inhibition in hormone dependent MCF 7 breast cancer cells. It is filed as functional, cell-based. The note with it: Homo sapiens.
The nature of experiment [2]: Cell growth inhibition MXT-ER+ breast cancer cells at a dose of 11.3 mg/kg. It is filed as functional, organism-based. Details: dose 11.3 mg/kg. The note with it: Mus musculus, Cancer cell lines. An outline of the steps:
(§1)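 Hormone-dependent MXT mammary carcinoma (ER+) model. Equimolar doses (2 × 10⁻⁵ M/kg) were given sc three times weekly (Mon, Wed, Fri) as a solution or suspension in polyethylene glycol 400/H₂O (1:1); some agents were given in olive oil. Median tumor weight was taken at the end of 6 weeks of therapy and given as T/C %. Significance was tested by the Wilcoxon-Mann-Whitney U test.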

Experiment [3] in a line: Cell growth inhibition MXT-ER- breast cancer cells at a dose of 11.3 mg/kg. The format is functional, organism-based. Also on record: dose 11.3 mg/kg. The note with it: Mus musculus, Cancer cell lines. An outline of the steps:
(§2)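 Hormone-independent MXT mammary carcinoma (ER−) in mice. Equimolar doses (2 × 10⁻⁵ M/kg) were given sc three times a week (Mon, Wed, Fri) in polyethylene glycol 400/H₂O (1:1), or in olive oil for some agents. Median tumor area was measured at the end of a 2-week therapy and expressed as T/C %.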

The test system of experiment [4] is MDA-MB-231. Kind of experiment: Incorporation of [3H]- thymidine into hormone independent MDA-MB-231 breast cancer cells. It is filed as functional, cell-based. The note with it: Homo sapiens.
In experiment [5] the test system is MDA-MB-231. Kind of experiment: Cell growth inhibition in hormone independent MDA-MB-231 breast cancer cells. The format is functional, cell-based. The note with it: Homo sapiens.
For experiment [6], the system named is MDA-MB-231. As to the kind of experiment: Incorporation of [3H]- thymidine in hormone independent MDA-MB-231 breast cancer cells. The format is functional, cell-based. The conditions noted are these: Homo sapiens.
The species entered for experiment [7] is Mus musculus. Kind of experiment: Uterotrophic effect in BDF1 mouse measured as([weight of uterus (mg)/body weight (g)] *100). It is filed as functional. In short, it runs like this: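 Female BDF1 mice carrying MXT ER+ mammary carcinoma were dosed in olive oil, sc, three times a week, for 6 weeks. At the end of therapy, uterotropic effect = [uterus dry weight (mg)/body weight (g)] × 100, given as mean ± SD and as T/C % versus control. Significance was by the U test.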

Experiment [8] has as its system Mus musculus. Kind of experiment: Uterotrophic effect in BDF1 mouse at a dose of 11.3 mg/kg. The note with it: Uterus. It is filed as functional, organism-based. Details: dose 11.3 mg/kg. An outline of the steps: (§3)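 Uterus of BDF1 mice in the MXT ER+ study. Equimolar dosing at 2 × 10⁻⁵ M/kg, sc in PEG 400/H₂O 1:1 three times a week (Mon/Wed/Fri). Uterine response = [uterus dry weight (mg)/body weight (g)] × 100, determined after 6 weeks of therapy; U test.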

The test system of experiment [9] is Mus musculus. Kind of experiment: Median tumor weight of MXT (mammary carcinoma) ER+ determined at the end of 6 week therapy at a dose of 11.3 mg/kg. The format is functional, organism-based. Details: dose 11.3 mg/kg. In short, it runs like this: as §1
The subject of experiment [10] is MCF7S. As to the kind of experiment: Incorporation of [3H]- thymidine in hormone dependent MCF-7 breast cancer cells. The conditions noted are these: Homo sapiens. The format is functional, cell-based.
The subject of experiment [11] is Mus musculus. As to the kind of experiment: Uterotrophic effect in BDF1 mouse at a dose of 12.9 mg/kg. It is filed as functional, organism-based. Also on record: dose 12.9 mg/kg. The note with it: Uterus. An outline of the steps:
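Uterus of BDF1 mice in the MXT ER+ study. Equimolar dosing at 2 × 10⁻⁵ M/kg, sc in olive oil three times a week (Mon/Wed/Fri). Uterine response = [uterus dry weight (mg)/body weight (g)] × 100, determined at the end of the 6-week therapy; U test.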

Experiment [12] can be described thus: Cell growth inhibition MXT-ER+ breast cancer cells at a dose of 12.9 mg/kg. The format is functional, organism-based. Details: dose 12.9 mg/kg. The conditions noted are these: Mus musculus, Cancer cell lines. An outline of the steps: as §1
Experiment [13] concerns Mus musculus. Kind of experiment: Median tumor weight of MXT (mammary carcinoma) ER+ determined at the end of 6 week therapy at a dose of 12.9 mg/kg. The format is functional, organism-based. Also on record: dose 12.9 mg/kg. An outline of the steps:
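BDF1 mice with hormone-dependent MXT mammary carcinoma (ER+). Equimolar dosing at 2 × 10⁻⁵ M/kg, given sc in olive oil three times a week (Mon/Wed/Fri) for 6 weeks. Median tumor weight was taken at the end of therapy and compared with controls by the Wilcoxon–Mann–Whitney U test.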

A short description of experiment [14]: Cell growth inhibition MXT-ER- breast cancer cells at a dose of 12.9 mg/kg. The note with it: Mus musculus, Cancer cell lines. It is filed as functional, organism-based. Also on record: dose 12.9 mg/kg. An outline of the steps:
as §2

The nature of experiment [15]: Cell growth inhibition MXT-ER+ breast cancer cells at a dose of 10.9 mg/kg. It is filed as functional, organism-based. Also on record: dose 10.9 mg/kg. The note with it: Mus musculus, Cancer cell lines. In short, it runs like this: as §1
The subject of experiment [16] is Mus musculus. Kind of experiment: Median tumor weight of MXT (mammary carcinoma) ER+ determined at the end of 6 week therapy at a dose of 10.9 mg/kg. Details: dose 10.9 mg/kg. It is filed as functional, organism-based. In short, it runs like this: as §1
For experiment [17], the system named is Mus musculus. As to the kind of experiment: Uterotrophic effect in BDF1 mouse at a dose of 10.9 mg/kg. The note with it: Uterus. Details: dose 10.9 mg/kg. The format is functional, organism-based. An outline of the steps:
as §3

Experiment [18] can be described thus: Cell growth inhibition MXT-ER- breast cancer cells at a dose of 10.9 mg/kg. The note with it: Mus musculus, Cancer cell lines. Also on record: dose 10.9 mg/kg. The format is functional, organism-based. An outline of the steps: as §2
Experiment [19] deals with Mus musculus. Kind of experiment: Median tumor weight of MXT ER+ determined at the end of 6 week therapy at a dose of 13.4 mg/kg. It is filed as functional, organism-based. Details: dose 13.4 mg/kg. In short, it runs like this:
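BDF1 mice with hormone-dependent MXT mammary carcinoma (ER+). Equimolar dosing at 2 × 10⁻⁵ M/kg, given sc three times a week (Mon/Wed/Fri) for 6 weeks as a solution or suspension in PEG 400/H₂O 1:1. Median tumor weight was taken at the end of therapy; U test (Wilcoxon, Mann, Whitney).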

The subject of experiment [20] is Mus musculus. Kind of experiment: Uterotrophic effect in BDF1 mouse at a dose of 13.4 mg/kg. The note with it: Uterus. The format is functional, organism-based. Also on record: dose 13.4 mg/kg. An outline of the steps: as §3
Experiment [21] is described as follows: Cell growth inhibition of MXT-ER+ breast cancer cells at a dose of 13.4 mg/kg. The format is functional, organism-based. Also on record: dose 13.4 mg/kg. The conditions noted are these: Mus musculus, Cancer cell lines. In short, it runs like this: as §1
Experiment [22] can be described thus: Cell growth inhibition of MXT-ER- breast cancer cells at a dose of 13.4 mg/kg. The format is functional, organism-based. Details: dose 13.4 mg/kg. The note with it: Mus musculus, Cancer cell lines. An outline of the steps:
as §2

In general, T/C refers to the ratio of treated to control.

With meso-2-PtCl2(2-6-(CH3)2), the ED50 in the experiment with MCF7S [1] turned out to be 3.1 µM; in the experiment with MDA-MB-231 [4], 2.7 µM; in the experiment on MDA-MB-231 [5], 2.7 µM; in the experiment on MCF7S [10], 0.9 µM. Besides, the T/C in the experiment on MCF7S [1] came to 17%; in [2], 9%; in [3], 63%; in the experiment on MDA-MB-231 [5], 34%; with MDA-MB-231 [6] it was 28%; in the experiment on Mus musculus [8], 96%. Also, in the experiment with MCF7S [10], the T/C stood at 4%. In the experiment filed under Mus musculus [7], this substance came in with an Effect of 86.6. The substance also registered a Med tumor weight in the experiment on Mus musculus [9] of 40 mg.

On to meso-3-PtCl2(2-CF3), for which the T/C with Mus musculus [11] amounted to 100%; in the experiment with MCF7S [1], 61%; in experiment [12], 78%; with MDA-MB-231 [5] it was 46%; in the experiment with MDA-MB-231 [6], 36%; in [14], 72%. The same substance gave a T/C in the experiment with MCF7S [10] of 27%. For the same substance, the ED50 in the experiment with MCF7S [1] was 5.1 µM; in the experiment with MDA-MB-231 [5] it was 4 µM; with MDA-MB-231 [6] it was 3.2 µM; in the experiment with MCF7S [10], 2.2 µM. The Effect in the experiment filed under Mus musculus [7] came to 70.9. Also, the Med tumor weight in the experiment with Mus musculus [13] was 422 mg.

For the substance meso-4-PtCl2(2-F), the T/C in [15] was determined as 30%; with MCF7S [1] it was 49%; in the experiment with MDA-MB-231 [5] it was 21%; in the experiment with MDA-MB-231 [6] it was 12%; with Mus musculus [17] it was 100%; in [18], 60%. In addition, in the experiment on MCF7S [10], the T/C was determined as 16%. The ED50 in the experiment with MCF7S [1] turned out to be 4.8 µM; with MDA-MB-231 [4] it was 0.9 µM; in the experiment on MDA-MB-231 [5], 1.5 µM; with MCF7S [10], 1.5 µM. For the same substance, the Med tumor weight in the experiment on Mus musculus [16] came out at 143 mg. Further, in the experiment filed under Mus musculus [7], the Effect worked out at 89.9.

Regarding meso-7-PtCl2(2-Br), the ED50 is 3.1 µM in the experiment with MCF7S [1], 1.2 µM in the experiment with MDA-MB-231 [4], 4.3 µM in the experiment with MDA-MB-231 [5] and 1.4 µM with MCF7S [10]. Moreover, the T/C with MCF7S [1] was found to be 30%; in the experiment on MDA-MB-231 [5] it was 43%; in the experiment on MDA-MB-231 [6] it was 13%; with Mus musculus [20] it was 99%; in experiment [21], 12%; in experiment [22] it was 65%. The T/C in the experiment on MCF7S [10] is 15%. The same substance registered a Med tumor weight in the experiment on Mus musculus [19] of 57 mg. This substance also registered an Effect in the experiment filed under Mus musculus [7] of 89.3.
